Measurements published in ChEMBL document CHEMBL5055627 (J Med Chem, 2021).
In brackets after ≈: the same amount, converted by molar mass. Activity calls are given as the source filed them. No cut-off for these calls is given here.

Assays:
[1] = biological target: T1, Proteasome Macropain subunit MB1 (Homo sapiens, UniProt P28074); assay: Inhibition of human 20S constitutive proteasome beta-5c subunit using Suc-LLVY-AMC as substrate measured over 1.5 to 2 hrs by plate reader assay
T1 sequence (P28074 whole entry): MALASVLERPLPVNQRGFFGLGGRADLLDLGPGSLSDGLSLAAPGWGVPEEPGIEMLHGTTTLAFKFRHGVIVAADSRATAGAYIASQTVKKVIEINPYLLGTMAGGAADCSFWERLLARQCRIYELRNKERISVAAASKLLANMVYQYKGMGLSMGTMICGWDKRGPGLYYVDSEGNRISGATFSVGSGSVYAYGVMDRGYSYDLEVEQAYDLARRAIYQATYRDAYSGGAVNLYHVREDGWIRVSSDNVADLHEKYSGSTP
Procedure, shortened: (§1)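 Human c-20S (from red blood cells; β5c 0.2 nM final) or i-20S (from PBMC; β5i 0.4 nM final), activated with 0.02% SDS. Buffer 20 mM HEPES, 0.5 mM EDTA, pH 7.5; 3-fold compound series from 100 μM.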

[2] = biological target: T2, 20S immunoproteasome beta-1i subunit (Homo sapiens, UniProt P28065); assay: Inhibition of human 20S immunoproteasome beta-1i subunit at 100 uM using Z-LLE-AMC as substrate measured over 1.5 to 2 hrs by plate reader assay relative to control; conditions: probe Z-LLE-AMC, time 1.5-2 hrs
T2 sequence (P28065 whole entry): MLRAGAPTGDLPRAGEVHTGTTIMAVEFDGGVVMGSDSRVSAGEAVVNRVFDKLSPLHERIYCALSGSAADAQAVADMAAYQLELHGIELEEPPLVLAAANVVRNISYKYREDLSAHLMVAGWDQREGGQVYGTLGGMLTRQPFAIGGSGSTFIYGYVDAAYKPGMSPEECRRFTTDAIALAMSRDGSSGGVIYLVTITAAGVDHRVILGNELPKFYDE
Procedure, shortened: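 Human c-20S β1c or i-20S β1i, activated with 0.02% SDS, with 50 μM Z-LLE-AMC in 20 mM HEPES, 0.5 mM EDTA, pH 7.5. AMC fluorescence (ex 360/em 460 nm) recorded over 1.5–2 h.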

[3] = biological target: T3, 20S immunoproteasome beta-2i subunit (Homo sapiens, UniProt P40306); assay: Inhibition of human 20S immunoproteasome beta-2i subunit at 100 uM using Z-VLR-AMC as substrate measured over 1.5 to 2 hrs by plate reader assay relative to control; conditions: probe Z-VLR-AMC, time 1.5-2 hrs
T3 sequence (P40306 whole entry): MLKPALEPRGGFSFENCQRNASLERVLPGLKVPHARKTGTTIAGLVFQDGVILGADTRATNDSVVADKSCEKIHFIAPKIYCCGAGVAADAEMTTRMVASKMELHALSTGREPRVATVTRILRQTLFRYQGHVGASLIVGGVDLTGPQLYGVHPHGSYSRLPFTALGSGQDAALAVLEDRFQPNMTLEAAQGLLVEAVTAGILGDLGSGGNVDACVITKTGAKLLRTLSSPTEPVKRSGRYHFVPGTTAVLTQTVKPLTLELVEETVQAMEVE
Procedure, shortened: (§2)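 Human c-20S β2c or i-20S β2i, activated with 6 nM PA28α, with 50 μM Z-VLR-AMC in 20 mM HEPES, 0.5 mM EDTA, pH 7.5. Compounds in 3-fold series from 100 μM.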

[4] = biological target: T4, Proteasome subunit beta type-8 (Homo sapiens, UniProt P28062); assay: Inhibition of human 20S immunoproteasome beta-5i subunit using Suc-LLVY-AMC as substrate measured over 1.5 to 2 hrs by plate reader assay; procedure, shortened: as §1
T4 sequence (P28062 whole entry): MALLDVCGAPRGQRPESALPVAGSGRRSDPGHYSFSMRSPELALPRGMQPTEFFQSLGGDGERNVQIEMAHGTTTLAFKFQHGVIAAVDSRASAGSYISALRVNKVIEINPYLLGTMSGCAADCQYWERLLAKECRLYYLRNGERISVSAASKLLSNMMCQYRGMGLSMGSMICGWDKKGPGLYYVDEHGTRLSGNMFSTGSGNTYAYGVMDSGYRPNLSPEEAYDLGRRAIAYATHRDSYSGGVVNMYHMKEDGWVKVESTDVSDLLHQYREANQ

[5] = Stability of mouse liver microsomes assessed as intrinsic clearance at 1 uM measured upto 30 mins in presence of NADPH generating system by LC/MS-MS analysis; assay type: ADME, Microsome; conditions: 0.5 h
Procedure, shortened: (§3)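 Compound at 1 μM with human or mouse liver microsomes (0.2 mg protein/mL) in phosphate buffer pH 7.4, started with NADPH-generating system; 1% organic solvent. Incubated at 37 °C for 0, 15 and 30 min in duplicate, quenched with acetonitrile plus internal standard, analysed by LC/MS-MS. CLint = first-order k divided by protein concentration.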

HepG2 = assay: Cytotoxicity against human HepG2 cells assessed as cell viability at 30 uM incubated for 72 hrs relative to control; assay type: cell-based; conditions: hepg2, 72 h
Procedure, shortened: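 HepG2 cells exposed to 30 μM compound for 72 h, then viability assessed.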

[6] = Permeability of compound by PAMPA; assay type: ADME
[7] = Kinetic solubility of compound in PBS at pH 6.8 incubated for 24 hrs by UPLC/MS analysis; assay type: physicochemical; conditions: read-out: Kinetic_solubility
[8] = Stability of human liver microsomes assessed as intrinsic clearance at 1 uM measured upto 30 mins in presence of NADPH generating system by LC/MS-MS analysis; assay type: ADME, Microsome; conditions: 0.5 h; procedure, shortened: as §3
[9] = Stability in human plasma assessed as parent compound remaining incubated for 2 hrs by UPLC/MS analysis; assay type: ADME, cell-free; conditions: read-out: Stability
[10] = system: Mycobacterium tuberculosis; assay: Inhibition of intracellular 20S proteasome activity in Mycobacterium tuberculosis MHD1441 expressing Pup-GFP assessed as Pup-GFP accumulation measured after 4 days by fluorescence assay; assay type: cell-based; conditions: dose 0.1-33 µM, time 4.0 day
Procedure, shortened: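 Mtb H37Rv carrying pSCK1 (produces Pup-GFP), adjusted to OD 0.05 in 7H9. Compounds at 33, 11, 3.7, 1.2, 0.4 and 0.1 μM final, incubated 4 d at 37 °C. OD580 and fluorescence (ex 495/em 510 nm) read; RFU normalised to OD, then expressed as fold of DMSO control; ≥3 independent experiments.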

[11] = system: Mycobacterium tuberculosis; assay: Inhibition of intracellular 20S proteasome activity in Mycobacterium tuberculosis assessed as accumulation of pupylated protein at 50 uM incubated for 48 hrs; assay type: cell-based
Procedure, shortened: (§4)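 Mtb CDC1551 dop::MycoMarT7 expressing Pup-GGE (no depupylation) treated 48 h with compound at 1, 3 or 10 μM, or carfilzomib at 50 μM. Pupylated proteins detected by anti-Pup immunoblot, with anti-PrcB as loading control.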

[12] = system: Mycobacterium tuberculosis; assay: Inhibition of Mycobacterium tuberculosis 20S proteasome expressed in Escherichia coli BL21(DE3) assessed as half life using Suc-LLVY-AMC as substrate by plate reader assay
[13] = Inhibition of Mycobacterium tuberculosis 20S proteasome expressed in Escherichia coli BL21(DE3) using Suc-LLVY-AMC as substrate by plate reader assay
[14] = system: Mycobacterium tuberculosis; assay: Inhibition of intracellular 20S proteasome activity in Mycobacterium tuberculosis assessed as accumulation of pupylated protein incubated for 48 hrs; assay type: cell-based; conditions: dose 1-10 µM; procedure, shortened: as §4
[15] = system: Mycobacterium tuberculosis; assay: Bactericidal activity against Mycobacterium tuberculosis under nitrosative stress condition; assay type: functional, organism-based
Procedure, shortened: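 Non-replicating Mtb Erdman held in Sauton's medium with 0.5 mM NaNO₂ at pH 5.5 to generate NO; killing measured as reported previously.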

[16] = system: Mycobacterium tuberculosis; assay: Inhibition of Mycobacterium tuberculosis 20S proteasome expressed in Escherichia coli BL21(DE3) at 10 to 30 nM using Suc-LLVY-AMC as substrate by plate reader assay; conditions: dose 10-30 nM, TDE = time-dependent effect
[17] = biological target: T5, Proteasome subunit beta type-10 (Homo sapiens, UniProt P40306); assay: Inhibition of human 20S immunoproteasome beta-2i subunit using Z-VLR-AMC as substrate measured over 1.5 to 2 hrs by plate reader assay; procedure, shortened: as §2
T5 sequence (P40306 whole entry): T3 sequence (P40306 whole entry)

| Structure (SMILES) | IC50 [1] [µM] | inhibition at 100 µM [2] [%] | inhibition at 100 µM [3] [%] | IC50 [4] [µM] | other results |
| --- | --- | --- | --- | --- | --- |
| CC(=O)N[C@H]1Cc2cccc(c2)Oc2ccc(cc2)C[C@@H](C(=O)NCc2ccccc2F)NC(=O)[C@H](CC(=O)N2CCC[C@@H]2c2ccccc2)NC1=O | > 100 | < 50 | < 50 | > 100 | – |
| O=C(N[C@H]1Cc2cccc(c2)Oc2ccc(cc2)C[C@@H](C(=O)NCc2ccccc2F)NC(=O)[C@H](CC(=O)N2CCC[C@@H]2c2ccccc2)NC1=O)c1ccccc1 | > 100 | < 50 | < 50 | > 100 | – |
| O=C1CCc2cccc(c2)OCCCC[C@@H](C(=O)NCc2ccccc2F)NC(=O)[C@H](CC(=O)N2CCC[C@@H]2c2ccccc2)N1 | > 100 | < 50 | < 50 | > 100 | CLH [5]: > 768 µL/min/mg; Activity (HepG2): 102%; permeability [6]: 20.6 ×10⁻⁶ cm/s; solubility kinetic at 24 h [7]: 33 µg/mL (≈ 52.5 µM); CLH [8]: > 768 µL/min/mg; remaining at 2 h [9]: 97%; inhibition [10]: Dose-dependent effect |
| O=C1CCCCCCCCC[C@@H](C(=O)NCc2cccc3ccccc23)NC(=O)[C@H](CC(=O)N2CCCC2)N1 | > 100 | < 50 | < 50 | > 100 | – |
| CCN(CC)C(=O)C[C@H](NC(=O)CCc1ccccc1)C(=O)N[C@@H](Cc1ccc(F)cc1)C(=O)NCc1cccc2ccccc12 | 70 | – | – | 54.7 | – |
| O=C1CCCCCCCCOC[C@@H](C(=O)NCc2cccc3ccccc23)NC(=O)[C@H](CC(=O)N2CCCC2)N1 | > 100 | < 50 | < 50 | > 100 | – |
| CC(C)C[C@H](NC(=O)[C@H](CCc1ccccc1)NC(=O)CN1CCOCC1)C(=O)N[C@@H](Cc1ccccc1)C(=O)N[C@@H](CC(C)C)C(=O)[C@@]1(C)CO1 | – | – | – | – | inhibition [11]: Active |
| O=C1CCCCCCCCCC[C@@H](C(=O)NCc2cccc3ccccc23)NC(=O)[C@H](CC(=O)N2CCCC2)N1 | > 100 | < 50 | < 50 | > 100 | – |
| O=C1CCc2cccc(c2)Oc2ccc(cc2)C[C@@H](C(=O)NCc2ccccc2F)NC(=O)[C@H](CC(=O)N2CCC[C@@H]2c2ccccc2)N1 | > 100 | < 50 | < 50 | > 100 | T1/2 [12]: 16.5 min; CLH [5]: > 768 µL/min/mg; Ki [13]: 0.0121 µM; Activity (HepG2): 98%; inhibition [14]: Dose-dependent effect; permeability [6]: 22.7 ×10⁻⁶ cm/s; Activity [15]: Dose-dependent effect; solubility kinetic at 24 h [7]: 1.4 µg/mL (≈ 2.11 µM); CLH [8]: > 768 µL/min/mg; remaining at 2 h [9]: 94%; inhibition [16]: Tde; inhibition [10]: Dose-dependent effect |
| O=C1CCc2cccc(c2)Oc2ccc(cc2)C[C@@H](C(=O)NCc2ccccc2F)NC(=O)[C@H](CC(=O)N2CCCC2)N1 | > 100 | < 50 | < 50 | 21.1 | – |
| O=C1CCCCCCCCOC[C@@H](C(=O)NCc2ccccc2F)NC(=O)[C@H](CC(=O)N2CCC[C@@H]2c2ccccc2)N1 | > 100 | < 50 | < 50 | > 100 | CLH [5]: > 768 µL/min/mg; Activity (HepG2): 91%; permeability [6]: 26 ×10⁻⁶ cm/s; CLH [8]: > 768 µL/min/mg; remaining at 2 h [9]: 86%; inhibition [10]: Dose-dependent effect |
| O=C1CCc2cccc(c2)OCCCC[C@@H](C(=O)NCc2ccccc2F)NC(=O)[C@H](CC(=O)N2CCC[C@H]2C2CC2)N1 | 1.5 | < 50 | < 50 | 0.87 | – |
| O=C1N[C@@H](CC(=O)N2CCCC2)C(=O)N[C@H](C(=O)NCc2cccc3ccccc23)CCCCCCCCCC1Cc1ccccc1 (stereo partly drawn) | – | < 50 | < 50 | > 100 | – |
| O=C1CCc2cccc(c2)OCCCC[C@@H](C(=O)NCc2ccccc2F)NC(=O)[C@H](CC(=O)N2CCC[C@@H]2C2CC2)N1 | 0.073 | < 50 | < 50 | 0.069 | IC50 [17]: 44.5 µM |
| O=C1CCc2cccc(c2)OCCCC[C@@H](C(=O)NCc2ccccc2F)NC(=O)[C@H](CCN2CCC[C@@H]2c2ccccc2)N1 | 86.2 | – | – | 47.3 | – |
